SKN-1 block – inhibitors of C. elegans SKN-1; C. elegans VP596 Pgst-4::GFP/RFP ratio, acrylamide-induced, 24 h; inhibition, % at 21.8 µM; hit rate 0.49% among 360,000; AID 624304;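 active = interference check ratio from 0.5 to 1.5 plus GFP to RFP signal ratio inhibition reaching or exceeding a fixed threshold, cut at about 30% in these data, passing the limit was not always enough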
MT1-MMP act inh – MT1-MMP (human) activation inhibition. P50281. HT1080 RFP-PRO-GFP cells, GFP/RFP ratio fluorescence, overnight; percent of plate control window, DMSO zero. GFP/RFP ratio change, % at 20 µM. hit rate 0.061% among 360,000;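 active = GFP/RFP ratio change of at least 30% with cell ATP level not reduced by more than half and red fluorescence within 50% of control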
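Assay system: RFP-PRO-GFP reporter HT1080 cells; read-out basis: GFP/RFP fluorescence ratio; benchmarks: DMSO wells and RFP-L50D-GFP cells; doses: 20 µM single dose, 1% DMSO; schedule: overnight cell settling, then overnight compound exposure, 37 °C, 5% CO2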
PABP FP inh – PABP-poly(A) binding inhibition; inhibition, % at 35 µM; P11940; hit rate 1% among 290,000; PABP-poly(A) RNA binding, fluorescence polarization;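 also: calls also rest on retests at 20 µM and on dose response follow-up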
Target sequence (P11940 whole entry, looked up): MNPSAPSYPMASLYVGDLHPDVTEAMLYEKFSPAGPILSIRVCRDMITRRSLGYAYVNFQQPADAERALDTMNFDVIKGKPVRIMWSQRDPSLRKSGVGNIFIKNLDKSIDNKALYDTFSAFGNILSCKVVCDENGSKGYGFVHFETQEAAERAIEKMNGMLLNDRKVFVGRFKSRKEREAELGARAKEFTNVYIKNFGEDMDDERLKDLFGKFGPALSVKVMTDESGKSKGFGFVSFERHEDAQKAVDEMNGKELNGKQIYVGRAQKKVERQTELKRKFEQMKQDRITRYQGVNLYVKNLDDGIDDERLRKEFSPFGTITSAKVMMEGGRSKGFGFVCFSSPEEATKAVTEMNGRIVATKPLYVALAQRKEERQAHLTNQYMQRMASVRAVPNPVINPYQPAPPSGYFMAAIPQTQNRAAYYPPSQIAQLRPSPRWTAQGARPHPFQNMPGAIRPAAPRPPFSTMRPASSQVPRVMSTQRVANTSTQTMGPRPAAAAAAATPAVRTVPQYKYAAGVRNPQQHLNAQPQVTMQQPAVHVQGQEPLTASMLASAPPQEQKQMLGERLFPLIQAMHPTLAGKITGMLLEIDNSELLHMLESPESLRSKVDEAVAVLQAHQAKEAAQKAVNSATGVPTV
eIF4H inh – inhibitors of RNA binding by human eIF4H; Q15056; eIF4H fluorescence polarization binding assay; inhibition, % at 35 µM; hit rate 0.94% among 290,000;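 also: calls also rest on retests at 20 µM and on dose response follow-up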
PABP1 MLLE inh – inhibitors of microRNA-mediated deadenylation, human PABP1 MLLE binding; P11940; GST-MLLE / FITC-PAM2 fluorescence polarization; inhibition, % at 20 µM; hit rate 0.36% among 360,000; in the data active = inhibition above about 35%, passing the limit was not always enough;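 also: plate controls were DMSO wells with GST-MLLE for no effect and wells lacking GST-MLLE protein for full effect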
An asterisk follows results filed as active. A selection: hits, their analogues and other compounds. The true share with any hit is near 1.7%. Unless noted, no rule for the calls is given here.

Screening CC(C)COc1ccc(-c2nnc(-c3ccco3)o2)cc1 returned SKN-1 block 43.2*, MT1-MMP act inh 3.8, PABP FP inh -4.6, eIF4H inh -1.8 and PABP1 MLLE inh 2.6.
Screening Cc1ccc(NC(=O)CSc2nc(-c3ccco3)nc3cc(=O)[nH]n23)c(Cl)c1 returned SKN-1 block 5.1, MT1-MMP act inh 2.0, PABP FP inh 56.4*, eIF4H inh 85.7* and PABP1 MLLE inh -4.1.
For COc1ccc(NC(=O)Nc2cc(C)cc(C)c2)cn1 the results were SKN-1 block -3.8, MT1-MMP act inh -8.2, PABP FP inh 37.3, eIF4H inh 50.0 and PABP1 MLLE inh 65.8*.
CCOc1ccc(CN(C(=O)c2ccccn2)c2ccc(OC)c(Cl)c2)cc1 was read as SKN-1 block 10.2, MT1-MMP act inh -2.9, PABP FP inh 1.8, eIF4H inh 1.5 and PABP1 MLLE inh -1.1.
Screening O=C(Nc1ccccc1)O/N=C/c1ccc(F)cc1 returned SKN-1 block 37.1*, MT1-MMP act inh 1.5, PABP FP inh 10.8, eIF4H inh -11.9 and PABP1 MLLE inh 2.4.
`Cc1cccc(CSCC(=O)N2CCN(S(=O)(=O)c3ccccc3C#N)CC2)c1` gave SKN-1 block 24.2, MT1-MMP act inh 1.5 and PABP1 MLLE inh 4.5.
For O=C(OCC(=O)N1CCc2ccccc2C1)c1cc(=O)[nH]c2ccccc12 the results were SKN-1 block -9.6, MT1-MMP act inh -2.7, PABP FP inh 0.7, eIF4H inh 3.5 and PABP1 MLLE inh 13.9.
Screening CC(=O)Nc1ccc(C(=O)/C=C/c2ccco2)cc1 returned SKN-1 block 15.6, PABP FP inh 3.8*, eIF4H inh inconclusive and PABP1 MLLE inh 9.5.
`Cc1ncc(N=Nc2ccccc2Cl)c(-c2ccccc2)n1` gave SKN-1 block -26.3, MT1-MMP act inh 14.8, PABP FP inh 5.2, eIF4H inh -3.3 and PABP1 MLLE inh 4.8.
For CC(=O)NC(c1cccc(F)c1)c1nc(-c2cccc(C(F)(F)F)c2)cs1 (stereo not given) the results were SKN-1 block 9.6, MT1-MMP act inh 2.4 and PABP1 MLLE inh 1.4.
N/C(Cc1cccc2ccccc12)=N\OC(=O)c1cccs1 was read as SKN-1 block 1.6, MT1-MMP act inh -6.9, PABP FP inh active, eIF4H inh 83.6* and PABP1 MLLE inh -9.3.
`Cc1[nH]n(-c2cccc(Cl)c2)c(=O)c1C=NCC(C)C` gave SKN-1 block -4.4, MT1-MMP act inh 4.8, PABP FP inh -9.3, eIF4H inh -10.9 and PABP1 MLLE inh -9.1.
O=C(Nc1ccccc1Cl)c1cnccn1 was read as SKN-1 block -4.5, MT1-MMP act inh 1.7, PABP FP inh 8.9, eIF4H inh -10.4 and PABP1 MLLE inh 3.2.
O=C(/C=C/c1ccco1)OCc1nnc(-c2ccc(Cl)cc2)o1 was read as SKN-1 block 10.1, MT1-MMP act inh -0.1, PABP FP inh active, eIF4H inh 56.9* and PABP1 MLLE inh -5.4.
Screening CC(=O)Nc1cncc(-c2ccccc2N(C)C)n1 returned SKN-1 block -2.6, MT1-MMP act inh -2.0 and PABP1 MLLE inh -3.6.
Screening Cc1ccccc1NC(=O)CCS(=O)(=O)c1ccc(Br)s1 returned SKN-1 block 13.0, MT1-MMP act inh 3.7, PABP FP inh 19.6, eIF4H inh 57.6* and PABP1 MLLE inh 4.0.
O=C(CNC(=O)c1cccs1)Nc1ccc2c(c1)OCCO2 was read as SKN-1 block -1.4, MT1-MMP act inh 0.7 and PABP1 MLLE inh 2.6.
For Cc1cccc(CC(=O)NCCn2c(C)cc3ccccc32)c1 the results were SKN-1 block 37.8*, MT1-MMP act inh 14.4, PABP FP inh 2.0, eIF4H inh 22.0 and PABP1 MLLE inh 4.9.
Screening CCCCn1c(N)c(N(CCC(C)C)C(=O)c2[nH]c(C)c(C(=O)OCC)c2C)c(=O)[nH]c1=O returned SKN-1 block 13.9, MT1-MMP act inh 1.8 and PABP1 MLLE inh -34.5.
CCCCc1cn([C@@H](CCCCN)C(=O)N2CCNCC2)nn1 was read as SKN-1 block 3.0, MT1-MMP act inh -7.2, PABP FP inh inconclusive, eIF4H inh inconclusive and PABP1 MLLE inh 48.7*.
For CCOC(=O)C1=C(C)OC(=Cc2ccccc2)C1=O the results were SKN-1 block 19.6, MT1-MMP act inh -12.8 and PABP1 MLLE inh -52.0.
